Measurements from ChEMBL document CHEMBL1146386, “Design, synthesis, and preliminary in vitro and in silico antiviral activity of [4,7]phenantrolines and 1-oxo-1,4-dihydro-[4,7]phenantrolines against single-stranded positive-sense RNA genome viruses” (Bioorg Med Chem, 2007).
The source made the active and inactive calls. The calls are words filed in the database; no cut-off is given here.

Legend:
[1] = Cytotoxicity against human MT4 cells after 96 hrs by MTT method; format: cell-based
Method in brief: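 Exponentially growing MT-4 cells (CD4+ T-cells carrying integrated HTLV-1) seeded at 1×10^5 cells/mL in RPMI-1640 with 10% FCS, penicillin and streptomycin, with or without serial compound dilutions; 96 h at 37 °C, humidified 5% CO2. Viability by MTT; value = concentration reducing proliferation by 50%, untreated controls undergoing at least three rounds of multiplication.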

[2] = system: Reovirus sp.; experiment: Antiviral activity against Reovirus; format: functional, organism-based
[3] = system: Respiratory syncytial virus; experiment: Antiviral activity against RSV; format: functional, organism-based
[4] = system: Coxsackievirus B2; experiment: Antiviral activity against CVB2 in Vero 76 cells after 3 days by plaque reduction assay; format: functional, organism-based; settings: Enterovirus B, 72 h
Method in brief: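 Vero 76 cells seeded 2×10^5 cells/well, confluent overnight; infected to give 50-100 PFU/well; unadsorbed virus removed, then DMEM with 1% inactivated FCS and 0.75% methyl cellulose ± serial dilutions added. After 3 days at 37 °C, fixed and stained with 50% ethanol/0.8% crystal violet in PBS; plaques counted; EC50 by linear regression.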

[5] = system: Vesicular stomatitis virus; experiment: Antiviral activity against VSV; format: functional, organism-based
[6] = Cytotoxicity against BHK1 cells after 48 to 120 hrs by MTT method; format: cell-based, Mesocricetus auratus; settings: hamster
Method in brief: (§1)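 Cells placed in maintenance medium at initial 1×10^6 (BHK) or 6×10^5 (MDBK) cells/mL, with or without serial compound dilutions, run in parallel with antiviral tests. Viability by MTT after 48–120 h at 37 °C, humidified 5% CO2; CC50 = concentration reducing mock-infected cell viability by 50%; mean of three determinations.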

[7] = system: Human immunodeficiency virus 1; experiment: Antiviral activity against HIV1 in MT4 cells by plaque reduction assay; format: functional, organism-based; settings: Human immunodeficiency virus 1, MT4
[8] = Cytotoxicity against MDBK cells after 48 to 120 hrs by MTT method; format: cell-based, Bos taurus; settings: cattle; method in brief: as §1
[9] = system: Yellow fever virus; experiment: Antiviral activity against YFV in BHK1 cells assessed as inhibition of virus-induced cytopathogenicity after 2 to 3 days by MTT method; format: functional, organism-based
[10] = system: Bovine viral diarrhea virus 1; experiment: Antiviral activity against BVDV in MDBK cells assessed as inhibition of virus-induced cytopathogenicity after 2 to 3 days by MTT method; format: functional, organism-based; settings: Bovine viral diarrhea virus isolates and strains
Method in brief: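 MDBK cells seeded 2.5×10^4 cells/well, grown overnight to confluence at 37 °C, 5% CO2; infected at moi 0.01 in serum-free medium; after 1 h, MEM Earle's with 1% inactivated FCS ± serial compound dilutions (DMSO stock diluted in medium) added. Viability read by MTT after 2-3 days at 37 °C; EC50 = 50% protection from cytopathogenicity; mean of three determinations.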

[11] = system: Enterovirus C; experiment: Antiviral activity against Poliovirus Sb1 in Vero 76 cells after 2 days by plaque reduction assay; format: functional, organism-based; settings: 48 h
Method in brief: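 Vero 76 monolayers (2×10^5 cells/well, grown overnight) infected with Sabin strain at 50-100 PFU/well. Unabsorbed virus removed, then DMEM with 1% inactivated FCS and 0.75% methyl cellulose added, with or without serial compound dilutions (100 mM DMSO stock diluted in medium). Held 2 days at 37 °C, then fixed and stained with ethanol/crystal violet and plaques counted. EC50 (50% plaque reduction) by linear regression; mean of three determinations.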

[12] = Cytotoxicity against Vero 76 cells after 48 to 120 hrs by MTT method; format: cell-based; settings: chlorocebus sabaeus

## O=c1cc[nH]c2c(Cl)c(Cl)c3ncccc3c12
[1]
  CC50 at 96 h: 47 µM
[2]
  Activity: inactive
[3]
  Activity: inactive
[4]
  EC50: > 80 µM
[5]
  Activity: inactive
[6]
  CC50: > 100 µM
[7]
  EC50: > 47 µM
[8]
  CC50: > 100 µM
[9]
  EC50: > 100 µM
[10]
  EC50: 16 µM
[11]
  EC50: > 80 µM
[12]
  CC50: 80 µM

## O=C(O)c1c[nH]c2c(Cl)c(Cl)c3ncccc3c2c1=O
[1]
  CC50 at 96 h: > 100 µM
[2]
  Activity: inactive
[3]
  Activity: inactive
[4]
  EC50: > 100 µM
[5]
  Activity: inactive
[6]
  CC50: 23 µM
[7]
  EC50: > 100 µM
[8]
  CC50: > 100 µM
[9]
  EC50: > 23 µM
[10]
  EC50: > 100 µM
[11]
  EC50: 85 µM
[12]
  CC50: 100 µM

## CCOC(=O)c1c[nH]c2c(Cl)c(Cl)c3ncccc3c2c1=O
[1]
  CC50 at 96 h: 32 µM
[2]
  Activity: inactive
[3]
  Activity: inactive
[4]
  EC50: > 90 µM
[5]
  Activity: inactive
[6]
  CC50: 25 µM
[7]
  EC50: > 32 µM
[8]
  CC50: > 100 µM
[9]
  EC50: > 25 µM
[10]
  EC50: 35 µM
[11]
  EC50: > 90 µM
[12]
  CC50: 90 µM

## CCOc1ccnc2ccc3ncccc3c12
[1]
  CC50 at 96 h: 56 µM
[2]
  Activity: inactive
[3]
  Activity: inactive
[4]
  EC50: 5 µM
[5]
  Activity: inactive
[6]
  CC50: 35 µM
[7]
  EC50: > 56 µM
[8]
  CC50: 64 µM
[9]
  EC50: > 35 µM
[10]
  EC50: 6 µM
[11]
  EC50: 17 µM
[12]
  CC50: 80 µM

## O=c1cc[nH]c2ccc3ncccc3c12
[1]
  CC50 at 96 h: > 100 µM
[2]
  Activity: inactive
[3]
  Activity: inactive
[4]
  EC50: > 100 µM
[5]
  Activity: inactive
[6]
  CC50: 66 µM
[7]
  EC50: > 100 µM
[8]
  CC50: > 100 µM
[9]
  EC50: > 66 µM
[10]
  EC50: 95 µM
[11]
  EC50: > 100 µM
[12]
  CC50: > 100 µM

## Nc1ccnc2c(Cl)c(Cl)c3ncccc3c12
[1]
  CC50 at 96 h: 7.2 µM
[2]
  Activity: inactive
[3]
  Activity: inactive
[4]
  EC50: 2 µM
[5]
  Activity: inactive
[6]
  CC50: 11 µM
[7]
  EC50: > 7.2 µM
[8]
  CC50: 24 µM
[9]
  EC50: > 11 µM
[10]
  EC50: ≥ 24 µM
[11]
  EC50: 14 µM
[12]
  CC50: 40 µM

## Nc1ccnc2ccc3ncccc3c12
[1]
  CC50 at 96 h: 50 µM
[2]
  Activity: inactive
[3]
  Activity: inactive
[4]
  EC50: > 90 µM
[5]
  Activity: inactive
[6]
  CC50: > 100 µM
[7]
  EC50: > 50 µM
[8]
  CC50: 63 µM
[9]
  EC50: > 100 µM
[10]
  EC50: 9 µM
[11]
  EC50: > 90 µM
[12]
  CC50: 90 µM

## CCOc1ccnc2c(Cl)c(Cl)c3ncccc3c12
[1]
  CC50 at 96 h: > 100 µM
[2]
  Activity: inactive
[3]
  Activity: inactive
[4]
  EC50: 2 µM
[5]
  Activity: inactive
[6]
  CC50: 25 µM
[7]
  EC50: > 100 µM
[8]
  CC50: 64 µM
[9]
  EC50: > 25 µM
[10]
  EC50: 25 µM
[11]
  EC50: 11 µM
[12]
  CC50: 75 µM

## CC(=O)Nc1ccnc2c(Cl)c(Cl)c3ncccc3c12
[1]
  CC50 at 96 h: 13 µM
[2]
  Activity: inactive
[3]
  Activity: inactive
[4]
  EC50: 2 µM
[5]
  Activity: inactive
[6]
  CC50: 18 µM
[7]
  EC50: > 13 µM
[8]
  CC50: 32 µM
[9]
  EC50: > 18 µM
[10]
  EC50: 22 µM
[11]
  EC50: 21 µM
[12]
  CC50: 50 µM

## c1cnc2ccc3ncccc3c2c1
[1]
  CC50 at 96 h: 61 µM
[2]
  Activity: inactive
[3]
  Activity: inactive
[4]
  EC50: > 80 µM
[5]
  Activity: inactive
[6]
  CC50: > 100 µM
[7]
  EC50: > 61 µM
[8]
  CC50: > 100 µM
[9]
  EC50: > 100 µM
[10]
  EC50: 17 µM
[11]
  EC50: > 80 µM
[12]
  CC50: 80 µM

## Clc1c(Cl)c2nccc(Cl)c2c2cccnc12
[1]
  CC50 at 96 h: 6.4 µM
[2]
  Activity: inactive
[3]
  Activity: inactive
[4]
  EC50: > 100 µM
[5]
  Activity: inactive
[6]
  CC50: > 100 µM
[7]
  EC50: > 6.4 µM
[8]
  CC50: 54 µM
[9]
  EC50: > 100 µM
[10]
  EC50: > 54 µM
[11]
  EC50: > 100 µM
[12]
  CC50: > 100 µM

## Clc1c(Cl)c2ncccc2c2cccnc12
[1]
  CC50 at 96 h: 24 µM
[2]
  Activity: inactive
[3]
  Activity: inactive
[4]
  EC50: 11 µM
[5]
  Activity: inactive
[6]
  CC50: > 100 µM
[7]
  EC50: > 24 µM
[8]
  CC50: > 100 µM
[9]
  EC50: > 100 µM
[10]
  EC50: 16 µM
[11]
  EC50: 6 µM
[12]
  CC50: 25 µM
